Experimental data reported in ChEMBL document CHEMBL4680071, “Structure guided generation of thieno[3,2-d]pyrimidin-4-amine Mycobacterium tuberculosis bd oxidase inhibitors” (RSC Med Chem, 2021).

Columns and labels:
[1] = Inhibition of […] tuberculosis Erdman assessed as replicating ATP by measuring ATP depletion incubated for 15 hrs in presence of Q203 by BacTiter-Glo luminescence assay; parameters: species or system Mycobacterium tuberculosis str. Erdman
How it was run: (§1)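 Cultures grown in Middlebrook 7H9 with 0.05% Tween 80, 0.5% glycerol, BSA fraction V, D-glucose and NaCl. Cells pelleted, resuspended in glycerol-free medium at about 10^7 CFU/mL, added to compound dilutions. Plates incubated 15 h at 37°C. BacTiter-Glo reagent added, luminescence read after 12 min to give ATP level. IC50 from curve fitting.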

[2] = Inhibition of cytochrome-bd oxidase in Mycobacterium tuberculosis clinical isolate N0145 assessed as replicating ATP by measuring ATP depletion incubated for 15 hrs in absence of Q203 by BacTiter-Glo luminescence assay; how it was run: as §1
[3] = Inhibition of cytochrome-bd oxidase in Mycobacterium tuberculosis H37Rv assessed as replicating ATP by measuring ATP depletion incubated for 15 hrs in absence of Q203 by BacTiter-Glo luminescence assay; how it was run: as §1

| SMILES | IC50 [1] [µM] | IC50 [2] [µM] | IC50 [3] [µM] |
| --- | --- | --- | --- |
| CCc1nc(NCCCc2ccccc2)c2cc(C)sc2n1 | 0.083 |  |  |
| CCCCNc1nc(CC)nc2sc(C)cc12 | 3.2 |  |  |
| COc1nc2ccc(Br)cc2cc1[C@@H](c1ccccc1)[C@@](O)(CCN(C)C)c1cccc2ccccc12 [BEDAQUILINE] |  | 10 | 40 |
